The text below walks through data of ChEMBL document CHEMBL3272325, “Structure-activity relationships of dimeric Catharanthus alkaloids. 1. Deacetylvinblastine amide (vindesine) sulfate” (J Med Chem, 1978).

Data set [1] can be described thus: Antitumor activity against mouse P1534(J) cells allografted in mouse assessed as tumor growth inhibition at 0.25 mg/kg/day, ip administered from day 1 to day 9 relative to unreated control. The class given is functional. The note with it: P1534J, route intraperitoneal, read-out: TGI. In short, it runs like this:
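P1534(J) leukemia implanted subcutaneously in mice; sulfate salts given ip on days 1-9. Read-out is percent inhibition of tumor growth versus untreated controls.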

The subject of data set [2] is B16. Description: Antitumor activity against mouse B16 cells allografted in B6D2F1 mouse assessed as mean survival time at 0.389 mg/kg/day, ip administered on day 5, 9 and 13 (reference value: 20.0 days). The class given is functional. The note with it: route intraperitoneal. Summed up: (§1)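 Male B6D2F1 mice implanted ip on day 0 with 0.25 mL of a 20% (w/v) B16 melanoma brei. Alkaloid sulfate salts given ip on days 1, 5, 9 or on days 5, 9, 13, groups of 10, against 30 untreated controls. Read-outs: median survival time with range of individual deaths, and percent increase in life span, with survivors counted on day 56.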

Data set [3] deals with B16. Nature of the data set: Antitumor activity against mouse B16 cells allografted in B6D2F1 mouse assessed as mean survival time at 1.08 mg/kg/day, ip administered on day 1, 5 and 9 (reference value: 20.0 days). The class given is functional. The conditions noted are these: route intraperitoneal. Summed up: as §1
Data set [4] in a line: Toxicity in ip dosed mouse allografted with mouse p388 cells after 1 day. The note with it: in vivo, read-out: MNTD. The class given is organism-based. In short, it runs like this:
(§2)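 P388 ascites implanted ip in mice, 10 animals per group. Sulfate salts given ip either daily on days 1-9 or as a single dose on day 1. Median life span was calculated using all deaths and survivors. Percent increase in life span was taken over untreated controls. The highest nontoxic dose was noted.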

The test system of data set [5] is Friend murine leukemia virus. Nature of the data set: Antimicrobial activity against Friend leukemia virus infected in mouse assessed as inhibition of spleen enlargement at 0.2 mg/kg/day, iv for 10 days relative to untreated control. The conditions noted are these: 240 h. It counts as functional. Summed up: (§3)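 DBA/2 mice bearing Friend leukemia virus were dosed iv for 10 days. Spleen enlargement was compared with untreated controls.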

In data set [6] the test system is B16. Description: Antitumor activity against mouse B16 cells allografted in B6D2F1 mouse assessed as increase in life span at 0.389 mg/kg/day, ip administered on day 5, 9 and 13 measured for 56 days relative to untreated control. It counts as functional. The conditions noted are these: route intraperitoneal. Summed up:
as §1

Data set [7] relates to P388. Description: Antitumor activity against mouse P388 cells allografted in mouse assessed as increase in life span at 2.7 mg/kg/day, ip after 1 day. The class given is functional. The conditions noted are these: 24 h, route intraperitoneal. Summed up:
as §2

For data set [8], the system named is B16. Description: Antitumor activity against mouse B16 cells allografted in B6D2F1 mouse assessed as increase in life span at 0.389 mg/kg/day, ip administered on day 1, 5 and 9 measured for 56 days relative to untreated control. The class given is functional. The conditions noted are these: route intraperitoneal. Summed up: as §1
Data set [9] in a line: Toxicity in ip dosed mouse allografted with mouse P1534(J) cells administered from day 1 to day 9. It counts as organism-based. The note with it: in vivo, read-out: MNTD. In short, it runs like this: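 P1534(J) leukemia implanted subcutaneously in mice. Sulfate salts given ip daily on days 1-9. Read-out was percent inhibition of tumor growth relative to untreated controls. The highest nontoxic dose was recorded.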

Data set [10] concerns Rhesus monkey. Description: Neurotoxicity in iv dosed monkey assessed as peripheral neuropathy. It counts as toxicity, organism-based, Macaca mulatta. The conditions noted are these: in vivo.
Data set [11] concerns Friend murine leukemia virus. Description: Antimicrobial activity against Friend leukemia virus infected in mouse assessed as inhibition of spleen enlargement at 0.25 mg/kg/day, iv for 10 days relative to untreated control. The note with it: 240 h. It counts as functional. Summed up:
as §3

In a further data set the test system is Homo sapiens. Description: Neurotoxicity in human assessed as neutropenia at 3 to 4 mg/m'2, iv once weekly dosed through push technique. The class given is toxicity, organism-based. The conditions noted are these: in vivo.
The nature of data set [12]: Acute toxicity in rat. The class given is organism-based. The note with it: in vivo.
Data set [13] relates to Rhesus monkey. Description: Neurotoxicity in iv dosed monkey assessed as peripheral neuropathy. The note with it: in vivo.
Data set [14] deals with P388. Nature of the data set: Antitumor activity against mouse P388 cells allografted in mouse assessed as increase in life span at 13.5 mg/kg/day, ip after 1 day. It counts as functional. The note with it: 24 h, route intraperitoneal.
Data set [15] deals with B16. Nature of the data set: Antitumor activity against mouse B16 cells allografted in C57Bl/6 mouse assessed as increase in life span at 0.9 mg/kg/day, ip administered on day 5, 9 and 13 measured for 61 days relative to control. The conditions noted are these: route intraperitoneal. The class given is functional. Summed up:
(§4)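 C57BL/6 mice implanted ip with 0.5 mL of B16 melanoma brei. Alkaloid sulfate salts given ip on days 1, 5, 9 or on days 5, 9, 13. Percent increase in life span measured against controls; experiment ended at 61 days.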

The subject of data set [16] is P388. Nature of the data set: Antitumor activity against mouse P388 cells allografted in mouse assessed as increase in life span at 0.4 mg/kg/day, ip administered from day 1 to day 9 relative to untreated control. The conditions noted are these: route intraperitoneal. The class given is functional. Summed up: as §2
Data set [17] deals with B16. Nature of the data set: Antitumor activity against mouse B16 cells allografted in C57Bl/6 mouse assessed as increase in life span at 0.9 mg/kg/day, ip administered on day 1, 5 and 9 measured for 61 days relative to control. The class given is functional. The note with it: route intraperitoneal. In short, it runs like this: as §4
The test system of data set [18] is B16. Nature of the data set: Antitumor activity against mouse B16 cells allografted in B6D2F1 mouse assessed as mean survival time at 1.08 mg/kg/day, ip administered on day 5, 9 and 13 (reference value: 20.0 days). It counts as functional. The conditions noted are these: route intraperitoneal. In short, it runs like this:
as §1

Data set [19] concerns B16. Nature of the data set: Antitumor activity against mouse B16 cells allografted in B6D2F1 mouse assessed as increase in life span at 3 mg/kg/day, ip administered on day 1, 5 and 9 measured for 56 days relative to untreated control. The conditions noted are these: route intraperitoneal. It counts as functional. In short, it runs like this: as §1

Turning to `CC[C@]1(O)C[C@@H]2CN(CCc3c([nH]c4ccccc34)[C@@](C(=O)OC)(c3cc4c(cc3OC)N(C)[C@H]3[C@@](O)(C(N)=O)[C@H](O)[C@]5(CC)C=CCN6CC[C@]43[C@@H]65)C2)C1.O=S(=O)(O)O` [VINDESINE SULFATE], the inhibition in vivo at 0.25 mg/kg/day amounted to 100% in data set [1] and 90% in data set [11]. The MST in the data set on B16 [2] is 25 days; with B16 [3], 42 days; in the data set on B16 [18], 31.5 days. For the same compound, in data set [4], the MTD at 24 h came to 13.5 mg/kg/day. Also, in data set [5], the inhibition in vivo at 0.2 mg/kg/day worked out at 80%. Also, the ILS at 0.389 mg/kg/day in the data set with B16 [6] was determined as 25%; in the data set with B16 [8], 85%. For the same compound, the ILS at 2.7 mg/kg/day in the data set on P388 [7] was determined as 95%. In data set [9], the MTD was determined as 0.25 mg/kg/day. In addition, the Activity result in the data set on Rhesus monkey [10] is given as “Non-toxic”; with Homo sapiens, “Toxic”; with Rhesus monkey [13] it was “Non-toxic”. The compound also had an LD50 in data set [12] of 2 mg/kg. Moreover, the ILS at 13.5 mg/kg/day in the data set with P388 [14] was determined as 231%. The ILS at 0.9 mg/kg/day was 78% in the data set on B16 [15] and 60% in the data set with B16 [17]. Moreover, the ILS at 0.4 mg/kg/day with P388 [16] worked out at 172%. Besides, the ILS at 3 mg/kg/day with B16 [19] turned out to be 138%.
